From ChEMBL document CHEMBL4411275, “Design, synthesis and biological evaluation of quinoline-indole derivatives as anti-tubulin agents targeting the colchicine binding site” (Eur J Med Chem, 2019) come the findings set out here.

Series [1] relates to K562. Description: Antiproliferative activity against human K562 cells after 72 hrs by MTT assay. The series is classed as functional, cell-based. The conditions noted are these: K562, 72 h. The procedure, abridged:
(§1)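 Cells preincubated 24 h at 37 °C, 5% CO₂. Compounds added at several concentrations in medium with 0.1% DMSO for 72 h. MTT (5 mg/mL in PBS) then added for 4 h, and optical density read at 490 nm. IC50 taken from dose-response curves; mean ± SD of at least three independent experiments.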

Series [2] concerns HCT-8. Description: Antiproliferative activity against human HCT8 cells after 72 hrs by MTT assay. The series is classed as functional, cell-based. The note with it: HCT-8, 72 h. Summed up: as §1
Series [3] is described as follows: Toxicity in ICR mouse xenografted with […] cells assessed as body weight loss at 6 mg/kg, iv administered every 2 days for 21 days. The series is classed as organism-based. The conditions noted are these: in vivo. Summed up:
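Five-week-old male ICR mice inoculated subcutaneously in the right flank with 1×10^6 H22 cells. Randomised after one day into groups of eight. Dosed intravenously every 2 days for three weeks. Tumour volume and body weight recorded every 2 days. Tumours then excised and weighed; inhibition (%) = (1 − mean treated tumour weight / mean control tumour weight) × 100.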

The subject of series [4] is A549/TR. As to the kind of experiment: Antiproliferative activity against human taxol-resistant A549/TR cells after 72 hrs by MTT assay. The series is classed as functional, cell-based. Summed up:
as §1

The test system of series [5] is H22 (Mus musculus). Description: Antitumor activity against mouse H22 cells xenografted in ICR mouse assessed as reduction in tumor weight at 6 mg/kg, iv administered every 2 days for 21 days relative to control. On the set-up: scale not given: the % may be the effect or the level left.
Series [6] is described as follows: Drug resistance index, ratio of IC50 for taxol-resistant human HCT8/T cells to IC50 for human HCT8 cells. The series is classed as functional. The procedure, abridged: (§2)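 Resistant and parental sensitive lines exposed to a range of compound concentrations in medium with 0.1% DMSO for 72 h at 37 °C, 5% CO2, after 24 h pre-culture. MTT added for 4 h, absorbance read at 490 nm. IC50 from dose-response curves, at least three independent experiments. DRI = IC50 resistant / IC50 parental.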

Series [7] is described as follows: Drug resistance index, ratio of IC50 for taxol-resistant human A549/TR cells to IC50 for human A549 cells. The format is functional. The procedure, abridged: as §2
In series [8] the test system is A549. As to the kind of experiment: Antiproliferative activity against human A549 cells after 72 hrs by MTT assay. The format is functional, cell-based. The conditions noted are these: A549, 72 h. Summed up:
as §1

Series [9] in a line: Antiproliferative activity against human taxol-resistant HCT8/T cells after 72 hrs by MTT assay. The format is functional. The conditions noted are these: HCT-8, 72 h. Summed up:
as §1

In series [10] the target is T1, Tubulin (Sus scrofa) (UniProt P02554+P02550). Description: Inhibition of [3H]-colchicine binding to biotinylated porcine tubulin at 5 uM after 2 hrs by SPA relative to control. The series is classed as protein assay. The procedure, abridged: (§3)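 Scintillation proximity assay: 0.08 μM [3H]colchicine incubated with biotinylated porcine tubulin (0.5 μg) and test compound for 2 h at 37 °C in 80 mM PIPES pH 6.8, 1 mM EGTA, 10% glycerol, 1 mM MgCl2, 1 mM GTP. Streptavidin SPA beads then added, and bound radioactivity counted by scintillation counter.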

Series [11] deals with Tubulin (Sus scrofa, UniProt P02554+P02550). As to the kind of experiment: Inhibition of porcine brain tubulin polymerization preincubated for 30 mins and measured every 2 mins for 60 mins by spectrophotometric analysis.
Series [12] concerns the target T1, Tubulin (Sus scrofa). As to the kind of experiment: Inhibition of [3H]-colchicine binding to biotinylated porcine tubulin at 1 uM after 2 hrs by SPA relative to control. The format is protein assay. Summed up: as §3
Series [13] has as its system KB. Description: Antiproliferative activity against human KB cells after 72 hrs by MTT assay. The format is functional, cell-based. The procedure, abridged: as §1
The test system of series [14] is MDA-MB-231. As to the kind of experiment: Antiproliferative activity against human MDA-MB-231 cells after 72 hrs by MTT assay. The series is classed as functional, cell-based. The conditions noted are these: MDA-MB-231, 72 h. Summed up:
as §1

For series [15], the system named is H22 (Mus musculus). Description: Antiproliferative activity against mouse H22 cells after 72 hrs by MTT assay. The note with it: H22, 72 h.
Series [16] has as its system L02. As to the kind of experiment: Antiproliferative activity against human LO2 cells after 72 hrs by MTT assay. The series is classed as cell-based. The note with it: L02, 72 h. Summed up: as §1
The subject of series [17] is HepG2. As to the kind of experiment: Antiproliferative activity against human HepG2 cells after 72 hrs by MTT assay. The format is functional, cell-based. The note with it: HepG2, 72 h. Summed up: as §1
Series [18] has as its system H22 (Mus musculus). Description: Antitumor activity against mouse H22 cells xenografted in ICR mouse assessed as reduction in tumor weight at 20 mg/kg/day, iv for 21 days relative to control. Also noted: scale not given: the % may be the effect or the level left.
In series [19] the test system is K562/VCR. Description: Antiproliferative activity against human VCR-resistant K562/VCR cells after 72 hrs by MTT assay. The series is classed as functional, cell-based. The procedure, abridged: as §1
A short description of series [20]: Drug resistance index, ratio of IC50 for VCR-resistant human K562/VCR cells to IC50 for human K562 cells. The format is functional.
The test system of series [21] is Bel-7402. As to the kind of experiment: Antiproliferative activity against human Bel7402 cells after 72 hrs by MTT assay. The format is functional, cell-based. The conditions noted are these: Bel-7402, 72 h. Summed up: as §1
Series [22] in a line: Antiproliferative activity against human ADR-resistant Bel7402/ADR cells after 72 hrs by MTT assay. The series is classed as functional. The note with it: Bel-7402, 72 h. The procedure, abridged: as §1
Series [23] in a line: Drug resistance index, ratio of IC50 for ADR-resistant human Bel7402/ADR cells to IC50 for human Bel7402 cells. The format is functional. The procedure, abridged:
as §2

Each structure is given as a SMILES string. Bounds are passed on as bounds.

T1 sequence (P02550 whole entry, looked up): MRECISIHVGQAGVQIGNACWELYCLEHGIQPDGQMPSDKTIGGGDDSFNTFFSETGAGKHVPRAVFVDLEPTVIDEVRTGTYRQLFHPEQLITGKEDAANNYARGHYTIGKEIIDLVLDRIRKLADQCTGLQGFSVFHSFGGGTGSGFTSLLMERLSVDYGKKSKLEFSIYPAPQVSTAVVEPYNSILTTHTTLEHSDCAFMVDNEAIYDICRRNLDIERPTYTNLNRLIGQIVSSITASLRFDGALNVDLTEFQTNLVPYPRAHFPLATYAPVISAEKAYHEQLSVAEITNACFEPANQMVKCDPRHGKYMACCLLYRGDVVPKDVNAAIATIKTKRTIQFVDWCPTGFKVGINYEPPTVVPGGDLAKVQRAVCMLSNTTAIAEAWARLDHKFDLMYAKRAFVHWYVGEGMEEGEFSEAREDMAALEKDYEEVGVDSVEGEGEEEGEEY
T1 sequence (P02554 whole entry, looked up): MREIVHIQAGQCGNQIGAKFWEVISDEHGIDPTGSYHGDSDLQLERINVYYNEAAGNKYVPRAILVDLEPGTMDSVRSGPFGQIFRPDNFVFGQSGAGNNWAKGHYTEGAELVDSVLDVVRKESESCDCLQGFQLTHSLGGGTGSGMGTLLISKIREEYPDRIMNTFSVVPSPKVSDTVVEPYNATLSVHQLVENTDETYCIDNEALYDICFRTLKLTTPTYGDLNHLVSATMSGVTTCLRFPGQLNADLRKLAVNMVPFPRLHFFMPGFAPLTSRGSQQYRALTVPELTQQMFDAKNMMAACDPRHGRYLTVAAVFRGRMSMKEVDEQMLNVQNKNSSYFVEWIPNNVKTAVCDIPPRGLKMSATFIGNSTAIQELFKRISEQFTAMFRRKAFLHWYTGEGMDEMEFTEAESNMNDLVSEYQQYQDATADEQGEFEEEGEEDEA

In turn, `C=C(c1ccc2c(ccn2C)c1)c1cc(C(F)(F)F)nc2ccccc12` had an IC50 in [1] of 446 nM.

As to `C=C(c1cc(C)nc2ccccc12)c1cccc2c1ccn2C`, in series [1], the IC50 was > 1000 nM.

In the case of `C=C(c1ccc2c(ccn2C)c1)c1cc(C(N)=O)nc2ccccc12`, the IC50 in series [1] is 282 nM.

As for `CC(=O)O[C@H]1C(=O)[C@@]2(C)[C@H]([C@H](OC(=O)c3ccccc3)[C@]3(O)C[C@H](OC(=O)[C@H](O)[C@@H](NC(=O)c4ccccc4)c4ccccc4)C(C)=C1C3(C)C)[C@]1(OC(C)=O)CO[C@@H]1C[C@@H]2O` [PACLITAXEL], the IC50 in [2] amounted to 28 nM; in series [4], 1830 nM; in series [8] it was 18 nM; in series [9], 2590 nM. Also, the Activity result was “Toxic” in series [3] and 72.7% in series [5]. The “Ratio IC50” value came out at 92.5 in series [6] and 101.6 in [7].

For `C=C(c1ccc2c(ccn2CF)c1)c1cc(C)nc2ccccc12`, in series [1], the IC50 was determined as 153 nM.

Take `Cc1cc(C(C)c2cccc3c2ccn3C)c2ccccc2n1` (centres undefined): in series [1], the IC50 is > 1000 nM.

`C=C(c1ccc2c(ccn2C)c1)c1cc(C)nc2ccccc12`: the values for the inhibition in [10] and in series [12] were 89.4% and 78.4%, respectively. Further, in [11], the IC50 turned out to be 2540 nM.

On to `C=C(c1ccc2c(ccn2C(C)=O)c1)c1cc(C)nc2ccccc12`, for which the IC50 in [1] turned out to be 179 nM.

For the molecule `Cc1cc(C(C)c2ccc3c(ccn3C)c2)c2ccccc2n1` (centres undefined), the IC50 amounted to 96 nM in series [2]; 37 nM in series [1]; 109 nM in series [13]; 103 nM in series [14]; 120 nM in [15]; 214 nM in series [16]. It took 101 nM to reach half-maximal inhibition in series [17] (IC50).

Turning to `C=C(c1ccc2c(ccn2C(=O)OC(C)(C)C)c1)c1cc(C)nc2ccccc12`, in series [1], the IC50 is > 1000 nM.

Regarding `COc1ccc2c(ccn2C(=O)c2cc(C)nc3ccccc23)c1`, the IC50 in series [1] is > 1000 nM.

With `COc1ccc(/C=C\c2cc(OC)c(OC)c(OC)c2)cc1OP(=O)([O-])[O-].[Na+].[Na+]` [FOSBRETABULIN DISODIUM], in series [18], the Activity turned out to be 62.7%.

Consider `C=C(c1ccc2c(ccn2C)c1)c1ccnc2ccccc12`, for which inhibition in series [1] was half-maximal at 90 nM (IC50).

`C=C(c1cc(C)nc2ccccc12)c1cn(C)c2cc(OC)ccc12` gave an IC50 in [1] of 106 nM.

Take `CC[C@]1(O)C[C@H]2CN(CCc3c([nH]c4ccccc34)[C@@](C(=O)OC)(c3cc4c(cc3OC)N(C=O)[C@H]3[C@@](O)(C(=O)OC)[C@H](OC(C)=O)[C@]5(CC)C=CCN6CC[C@]43[C@@H]65)C2)C1` [VINCRISTINE]: the IC50 in series [1] was found to be 21 nM; in series [19], 5060 nM. Also, the “Ratio IC50” value in series [20] turned out to be 241.

As for `C=C(c1ccc2c(ccn2C)c1)c1cc(CO)nc2ccccc12`, the IC50 in [1] is 123 nM.

Consider `C=C(c1ccc2c(ccn2C)c1)c1cc(NC)nc2ccccc12`, for which the IC50 in series [2] turned out to be 10 nM; in series [1] it was 5 nM; in series [13] it was 8 nM; in series [14], 27 nM; in series [15], 25 nM; in [16] it was 85 nM. This molecule registered an IC50 in series [17] of 20 nM.

With `C=C(c1cc(C)nc2ccccc12)c1c[nH]c2cc(OC)ccc12`, the IC50 in series [1] is > 1000 nM.

Regarding `C=C(c1ccc2[nH]ccc2c1)c1cc(C)nc2ccccc12`, the IC50 in series [2] is 403 nM; in [1], 121 nM; in series [13], 372 nM; in [14] it was 204 nM; in [15], 184 nM; in series [16], 881 nM. Also, the IC50 in [17] stood at 377 nM.

In the case of `COc1ccc2c(ccn2-c2cc(C)nc3ccccc23)c1N`, half-maximal inhibition in [1] (IC50) was put at 79 nM.

With `COc1ccc(/C=C\c2cc(OC)c(OC)c(OC)c2)cc1O` [COMBRETASTATIN A4], the IC50 in [21] worked out at 11 nM; in [2], 11 nM; in [1], 7 nM; in [4], 175 nM; in series [19], 57 nM; in series [14], 11 nM. In addition, the IC50 in [15] was 10 nM; in series [8] it was 9 nM; in [16] it was 46 nM; in series [9], 87 nM; in [22] it was 58 nM; in [17] it was 9 nM. Also, the Activity in series [18] came out at 51%.

Take `C=C(c1ccc2c(ccn2C)c1)c1cc(OC)nc2ccccc12`: the IC50 in series [2] worked out at 103 nM; in [1] it was 46 nM; in [13], 84 nM; in series [14], 112 nM; in series [15], 105 nM; in [16], 197 nM. This molecule also displayed a half-inhibitory concentration (IC50) in [17] of 53 nM.

Take `COc1ccc2c(ccn2-c2cc(C)nc3ccccc23)c1`: in series [1], the IC50 was > 1000 nM.

For the molecule `C=C(c1ccc2c(ccn2C)c1)c1cc(N(C)C)nc2ccccc12`, in series [1], the IC50 is 171 nM.

`COc1ccc2c(ccn2C(=O)c2cc(C)nc3ccccc23)c1N`: 289 nM corresponded to half-maximal inhibition in series [1] (IC50).

In the case of `COc1cccc2c1C(=O)c1c(O)c3c(c(O)c1C2=O)C[C@@](O)(C(=O)CO)C[C@@H]3O[C@H]1C[C@H](N)[C@H](O)[C@H](C)O1.Cl` [DOXORUBICIN HYDROCHLORIDE], the 50% inhibitory concentration (IC50) in series [21] is 274 nM; in [22], 1730 nM. Moreover, the “Ratio IC50” value in series [23] was found to be 6.3.

With `C=C(c1cc(C)nc2ccccc12)c1cccc2[nH]ccc12`, in [1], the IC50 was > 1000 nM.

Consider `COc1ccc2c(C(C)c3cc(C)nc4ccccc34)c[nH]c2c1` (centres undefined), for which the IC50 in series [1] is > 1000 nM.

`C=C(c1ccc2c(ccn2C)c1)c1cc(C=O)nc2ccccc12` showed an IC50 in series [1] of 94 nM.

Consider `C=C(c1ccc2c(ccn2CC)c1)c1cc(C)nc2ccccc12`, for which the half-inhibitory concentration (IC50) in series [1] is 31 nM.
